Activity calls are given as the source filed them. The calls are words filed in the database; no cut-off is given here.
How the values were obtained:
NCI-H460 [1] = experiment: Synergistic antiproliferative activity against human NCI-H460 cells assessed as combination index at ED90 measured after 72 hrs in presence of camptothecin by celltiter-glo assay; type: functional
[2] = In vivo inhibition of AKT phosphorylation at S473 residue in human NCI-H292 cells xenografted mouse at 120 mg/kg, po administered as single dose measured after 12 hrs by Western blot analysis relative to control; type: functional
HCC70 [3] = experiment: Synergistic antiproliferative activity against human HCC70 cells assessed as combination index at ED75 measured after 72 hrs in presence of docetaxel by celltiter-glo assay; type: functional
Summary of the method: (§1)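 Cells grown in RPMI 1640 with 10% heat-inactivated FBS at 37°C, 5% CO₂. Seeded at 2 to 3 × 10³ per well; drugs added 24 h later. […] Viability read as cellular ATP by CellTiter-Glo. CI calculated by Chou–Talalay from median-effect plots at ED50, ED75 and ED90.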

A2780 [4] = experiment: Synergistic antiproliferative activity against human A2780 cells assessed as combination index at ED50 measured after 72 hrs in presence of gemcitabine by celltiter-glo assay; type: functional
Summary of the method: (§2)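 Cells were seeded at 2–3 × 10³ per well in RPMI 1640 with 10% FBS. At 24 h, MK-2206 and the partner drug were added simultaneously at constant concentration ratios spanning each agent's IC₅₀, for 72 h. Growth was read as cellular ATP by CellTiter-Glo. CI was taken from median-effect plots of each agent alone and in combination (Chou–Talalay), at ED₅₀, ED₇₅ and ED₉₀.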

HCC1954 [5] = experiment: Synergistic antiproliferative activity against human HCC1954 cells assessed as combination index at ED50 measured after 72 hrs in presence of lapatinib by celltiter-glo assay; type: functional; summary of the method: as §1
NCI-H292 [6] = experiment: Synergistic antiproliferative activity against human NCI-H292 cells assessed as combination index at ED90 measured after 72 hrs in presence of erlotinib by celltiter-glo assay; type: functional
SK-BR-3 [7] = experiment: Synergistic antiproliferative activity against human SK-BR-3 cells assessed as combination index at ED90 measured after 72 hrs in presence of docetaxel by celltiter-glo assay; type: functional
NCI-H1703 = experiment: Synergistic antiproliferative activity against human NCI-H1703 cells assessed as combination index at ED25 to ED90 measured after 72 hrs in presence of carboplatin by celltiter-glo assay; type: functional
[8] = Toxicity in human PC-3 cells xenografted CD1 nude mouse assessed as body weight loss at 120 mg/kg, po administered 3 times per week for 2 weeks starting 24 hrs post docetaxel treatment and measured during compound dosing relative to control; type: organism-based; conditions: in vivo, 336 h
Summary of the method: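 Male CD1-nude mice with s.c. PC-3 tumours (50% Matrigel/50% PBS, left flank), randomized at mean 0.2 cm³, n=5/group, treated from 25 d post-implant. Body weight monitored versus vehicle-only controls.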

BT-474 = experiment: Synergistic antiproliferative activity against human BT-474 cells assessed as combination index at ED75 preincubated for 24 hrs followed by compound washout and subsequent docetaxel addition and measured after 72 hrs by celltiter-glo assay; type: functional
Summary of the method: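 Sequential schedule. Cells were seeded at 2 to 3 × 10³ per well in RPMI 1640 with 10% FBS and dosed 24 h after plating. They were exposed to the Akt inhibitor for 24 h, washed free of it, then given docetaxel for a further 72 h. Fixed concentration ratios spanned each agent's IC₅₀. ATP was read by CellTiter-Glo, and Chou–Talalay CI was calculated at ED50, ED75 and ED90.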

[9] = molecular target: RAC-alpha serine/threonine-protein kinase (Homo sapiens) (UniProt P31749); experiment: Inhibition of AKT in human HCC827 cells assessed as reduction in PRAS40 phosphorylation at T246 residue at 5 umol/L measured after 5 hrs in presence of erlotinib by Western blot analysis; type: cell-based; conditions: dose 5.0 µmol/L
Chain of RAC-alpha serine/threonine-protein kinase (Homo sapiens) (P31749 whole entry): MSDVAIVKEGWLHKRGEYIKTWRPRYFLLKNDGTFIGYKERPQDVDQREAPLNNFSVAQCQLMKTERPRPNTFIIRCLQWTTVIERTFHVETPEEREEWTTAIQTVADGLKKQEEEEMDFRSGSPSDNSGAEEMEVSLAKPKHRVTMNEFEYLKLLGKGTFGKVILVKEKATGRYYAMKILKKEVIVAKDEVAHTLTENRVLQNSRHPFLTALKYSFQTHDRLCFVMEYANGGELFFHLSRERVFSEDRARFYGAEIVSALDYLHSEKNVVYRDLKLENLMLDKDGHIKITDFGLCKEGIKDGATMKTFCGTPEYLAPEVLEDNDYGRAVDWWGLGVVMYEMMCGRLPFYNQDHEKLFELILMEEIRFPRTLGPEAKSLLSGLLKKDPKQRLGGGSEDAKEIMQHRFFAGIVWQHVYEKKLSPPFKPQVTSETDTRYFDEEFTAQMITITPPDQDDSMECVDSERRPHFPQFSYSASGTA

SK-OV-3 = experiment: Synergistic antiproliferative activity against human SK-OV-3 cells assessed as combination index at ED75 measured after 96 hrs in presence of lapatinib by celltiter-glo assay; type: functional
A2780 [10] = experiment: Synergistic antiproliferative activity against human A2780 cells assessed as combination index at ED90 measured after 72 hrs in presence of doxorubicin by celltiter-glo assay; type: functional; summary of the method: as §2
HCC70 [11] = experiment: Synergistic antiproliferative activity against human HCC70 cells assessed as combination index at ED90 measured after 96 hrs in presence of lapatinib by celltiter-glo assay; type: functional
NCI-H292 [12] = experiment: Antitumor activity against human NCI-H292 cells xenografted in CD-1 mouse assessed as tumor growth suppression at 120 mg/kg, po administered 3 times per week for 2 weeks starting 2 hrs post-erlotinib treatment and measured twice a week during compound dosing by caliper method; type: functional, organism-based
Summary of the method: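 Female CD1-nude mice carried s.c. NCI-H292 cells in Matrigel/PBS and were randomized at 0.2 cm³, n = 5. […] MK-2206 (30% Captisol) was given 2 h later at 120 mg/kg po on days 0, 2, 4, 7, 9, 11, or at 360 mg/kg on days 0 and 7. Control received vehicle. Caliper volume twice weekly.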

[13] = molecular target: RAC-alpha serine/threonine-protein kinase (Homo sapiens) (UniProt P31749); experiment: Inhibition of AKT in human HCC827 cells assessed as reduction in PRAS40 phosphorylation at T246 residue at 5 umol/L measured after 5 hrs by Western blot analysis; type: cell-based; conditions: dose 5.0 µmol/L
HCC70 [14] = experiment: Synergistic antiproliferative activity against human HCC70 cells assessed as combination index at ED50 treated 24 hrs prior to lapatinib and measured after 72 hrs by celltiter-glo assay; type: functional; conditions: time 96 hrs
UMC-11 = experiment: Synergistic antiproliferative activity against human UMC-11 cells assessed as combination index at ED25 to ED90 measured after 72 hrs in presence of carboplatin by celltiter-glo assay; type: functional
HCC1954 [15] = experiment: Synergistic antiproliferative activity against human HCC1954 cells assessed as combination index at ED90 measured after 96 hrs in presence of lapatinib by celltiter-glo assay; type: functional
MDA-MB-231 = experiment: Synergistic antiproliferative activity against human MDA-MB-231 cells assessed as combination index at ED50 measured after 72 hrs in presence of docetaxel by celltiter-glo assay; type: functional; summary of the method: as §1
[16] = Toxicity in human NCI-H292 cells xenografted CD-1 mouse assessed as death at 120 mg/kg, po administered 3 times per week for 2 weeks starting 2 hrs post-erlotinib treatment and measured during compound dosing; type: organism-based; conditions: in vivo, 336 h
Summary of the method: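 NCI-H292 cells in 50% Matrigel/PBS injected s.c. into flank of female CD1-nude mice; dosing began after 2 wk at mean tumour 0.2 cm³, n = 5/group. […] Body weight and signs monitored; treatment ended day 16.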

NCI-H460 [17] = experiment: Synergistic antiproliferative activity against human NCI-H460 cells assessed as combination index at ED50 measured after 72 hrs in presence of doxorubicin by celltiter-glo assay; type: functional
HCC1954 [18] = experiment: Synergistic antiproliferative activity against human HCC1954 cells assessed as combination index at ED50 treated 24 hrs prior to lapatinib and measured after 72 hrs by celltiter-glo assay; type: functional; conditions: time 96 hrs
SK-BR-3 [19] = experiment: Synergistic antiproliferative activity against lapatinib pretreated human SK-BR-3 cells assessed as combination index at ED75 measured after 72 hrs by celltiter-glo assay; type: functional
A2780 [20] = experiment: Synergistic antiproliferative activity against human A2780 cells assessed as combination index at ED90 measured after 72 hrs in presence of 5-FU by celltiter-glo assay; type: functional; summary of the method: as §2

In the case of `Cl.NC1(c2ccc(-c3nc4ccn5c(=O)[nH]nc5c4cc3-c3ccccc3)cc2)CCC1`, the CI90 (NCI-H460 [1]) is reported as 0.63, the inhibition in vivo at 120 mg/kg [2] is reported as 53.1% and the CI75 (HCC70 [3]) is reported as 0.7. The CI50 (A2780 [4]) was 0.57, the CI50 (HCC1954 [5]) was 0.18 and the CI90 (NCI-H292 [6]) was 0.28. The CI90 (SK-BR-3 [7]) was 0.8, the CI (NCI-H1703) was 0.53 and the Activity [8] was 9%. The CI75 (BT-474) was 1.5, the inhibition [9] was “Active” and the CI75 (SK-OV-3) was 0.18. The CI90 (A2780 [10]) was 0.27, the CI90 (HCC70 [11]) was 0.18 and the Activity (NCI-H292 [12]) was “Active”. The inhibition [13] was “Active”, the CI50 (HCC70 [14]) was 0.18 and the CI (UMC-11) was 1.36. The CI90 (HCC1954 [15]) was 0.18, the CI50 (MDA-MB-231) was 0.9 and the Activity [16] was “Non-Toxic”. The CI50 (NCI-H460 [17]) was 0.27, the CI50 (HCC1954 [18]) was 0.18 and the CI75 (SK-BR-3 [19]) was 0.18. For the same compound, the CI90 (A2780 [20]) was 0.53.

Reference: ChEMBL document CHEMBL5705892, “MK-2206, an allosteric Akt inhibitor, enhances antitumor efficacy by standard chemotherapeutic agents or molecular targeted drugs in vitro and in vivo” (Mol Cancer Ther, 2010)
